Measurements collected from several papers.
Lines come from different studies, so protocols differ.
Target: Phosphatidylinositol 3-kinase C2 domain-containing subunit gamma (PIK3C2G, Homo sapiens, UniProt O75747)
One construct used (O75747 1-1486): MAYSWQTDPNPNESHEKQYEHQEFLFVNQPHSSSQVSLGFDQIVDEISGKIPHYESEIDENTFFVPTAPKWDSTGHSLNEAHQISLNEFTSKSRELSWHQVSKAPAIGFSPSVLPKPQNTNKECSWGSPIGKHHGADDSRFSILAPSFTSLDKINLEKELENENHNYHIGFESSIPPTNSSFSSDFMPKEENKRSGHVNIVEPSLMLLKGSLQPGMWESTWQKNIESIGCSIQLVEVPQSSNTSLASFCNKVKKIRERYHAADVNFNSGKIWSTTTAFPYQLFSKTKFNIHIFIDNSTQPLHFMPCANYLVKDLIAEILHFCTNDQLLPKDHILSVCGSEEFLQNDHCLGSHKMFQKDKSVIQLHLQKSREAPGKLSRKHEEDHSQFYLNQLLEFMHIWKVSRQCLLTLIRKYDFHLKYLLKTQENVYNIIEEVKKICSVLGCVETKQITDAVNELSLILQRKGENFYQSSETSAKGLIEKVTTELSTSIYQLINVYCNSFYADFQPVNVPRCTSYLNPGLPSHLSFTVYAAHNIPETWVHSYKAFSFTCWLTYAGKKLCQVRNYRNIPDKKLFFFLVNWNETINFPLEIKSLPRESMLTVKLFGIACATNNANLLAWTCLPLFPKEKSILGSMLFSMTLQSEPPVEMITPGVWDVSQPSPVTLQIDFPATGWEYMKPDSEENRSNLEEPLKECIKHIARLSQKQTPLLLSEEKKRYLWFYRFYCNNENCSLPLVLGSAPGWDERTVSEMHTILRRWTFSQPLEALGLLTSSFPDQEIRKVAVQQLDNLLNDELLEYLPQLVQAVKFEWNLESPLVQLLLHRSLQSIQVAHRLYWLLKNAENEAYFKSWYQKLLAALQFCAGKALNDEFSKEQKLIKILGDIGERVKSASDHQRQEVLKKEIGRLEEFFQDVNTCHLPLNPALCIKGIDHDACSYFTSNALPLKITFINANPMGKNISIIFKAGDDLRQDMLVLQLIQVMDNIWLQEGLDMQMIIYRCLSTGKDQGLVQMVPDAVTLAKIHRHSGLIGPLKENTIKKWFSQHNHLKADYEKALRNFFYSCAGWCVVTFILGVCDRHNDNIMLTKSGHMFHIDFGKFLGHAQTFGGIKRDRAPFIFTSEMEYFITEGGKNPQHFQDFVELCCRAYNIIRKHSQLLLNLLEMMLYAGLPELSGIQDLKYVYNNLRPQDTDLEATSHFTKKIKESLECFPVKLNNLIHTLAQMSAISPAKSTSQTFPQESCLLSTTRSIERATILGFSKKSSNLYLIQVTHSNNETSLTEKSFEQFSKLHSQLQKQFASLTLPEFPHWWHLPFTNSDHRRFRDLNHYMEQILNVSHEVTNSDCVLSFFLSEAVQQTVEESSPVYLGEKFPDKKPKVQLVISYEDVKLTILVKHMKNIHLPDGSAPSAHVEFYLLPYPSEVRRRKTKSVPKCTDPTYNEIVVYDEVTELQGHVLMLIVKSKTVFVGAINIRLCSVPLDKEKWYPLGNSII

Compound	test	conditions	remaining binding
c1cncc(-c2cccc(Nc3nccc(NC4CCCCC4)n3)c2)c1	binding, competition with immobilised ligand	10 µM	51%
O=C(c1ccc(Nc2ncc(Cl)c(-c3ccc(Cl)s3)n2)cc1)N1CCC(N2CCCC2)CC1	binding, competition with immobilised ligand	1 µM	100%
CNC(=O)c1ccc(Nc2ncc(C(F)(F)F)c(NCc3nccnc3N(C)S(C)(=O)=O)n2)cc1	cell-free assay, competition with immobilised ligand	0.1 µM	92%
C[C@@H](c1ccc(-n2cnc3c(N)ncnc32)cc1)N1CCc2nn(C)c(Cc3ccccc3)c2C1=O	binding, competition with immobilised ligand	0.1 µM	92%
CCCOc1ccc([C@@H]2[C@@H](C(=O)O)[C@H](c3ccc4c(c3)OCO4)CN2CC(=O)Nc2c(CC)cccc2CC)cc1	cell-free assay, competition with immobilised ligand	1 µM	78%
CCN1CCN(Cc2ccc(C(=O)Nc3ccc(C)c(Oc4ccc5c(c4)CC(=O)N5)c3)cc2C(F)(F)F)CC1	binding, competition with immobilised ligand	1 µM	100%
Cc1nc(C2CCN(C(=O)c3ccc(OC(F)(F)F)cc3N)CC2)c2ncc(N3CCN(C)CC3)cc2n1	cell-free assay, competition with immobilised ligand	1 µM	100%
Cc1cnc(Nc2ccc(C(=O)N3CCC(N4CCCC4)CC3)cc2)nc1-c1cc2ccccc2s1	binding, competition with immobilised ligand	1 µM	90%
CNC(=O)[C@@H]1CC[C@@H](n2c(-c3ccc4cnccc4c3)nc3ccc(C(=O)NCc4cccc(C(N)=O)c4)cc32)C1	binding, competition with immobilised ligand	1 µM	100%
COc1ncc2cc3ccccc3nc2c1C#N	cell-free assay, competition with immobilised ligand	5 µM	84%
O=C(Nc1c[nH]nc1C(=O)NC1CCNCC1)c1cc(F)cc(F)c1	binding, competition with immobilised ligand	1 µM	100%
CN(C)c1nccc(-c2cnn3ncccc23)n1	binding	1 µM	100%
CN(C)C(=O)Cn1cc(-c2nc([C@@](C)(c3ccc(-c4cnc(N)nc4)cc3)C3CC3)no2)cn1	cell-free assay, competition with immobilised ligand	1 µM	66%
F[C@@H]1CCN(c2nccc(-c3cnn4ncccc34)n2)C1	binding	1 µM	82%
O=C(c1ccc(Nc2ncc(Cl)c(-c3cc4ccccc4s3)n2)cc1)N1CCC(N2CCCC2)CC1	binding, competition with immobilised ligand	1 µM	96%
N[C@@H]1CCN(c2nccc(-c3cnn4ncccc34)n2)C1	binding	1 µM	100%
O=C(NCc1ncc(C(F)(F)F)cc1Cl)c1ccc2c(c1)C1(CCS(=O)(=O)CC1)[C@@H](C1CC1)N2S(=O)(=O)c1ccc(F)cc1	cell-free assay, competition with immobilised ligand	1 µM	75%
CN(CCCC(F)(F)F)c1nccc(-c2cnn3ncccc23)n1	binding	1 µM	100%
Cc1nc(NC(=O)N2CCC[C@H]2C(N)=O)sc1-c1ccnc(C(C)(C)C(F)(F)F)c1	binding, competition with immobilised ligand	10 µM	9.6%
CC(=O)N1CCC(c2ccc(C(=O)NC3=NCCN3)cc2C(F)(F)F)CC1	cell-free assay, competition with immobilised ligand	1 µM	85%
CN(C)c1ncc(F)c(-c2cnn3ncccc23)n1	binding	1 µM	56%
